We go through twelve molecules from ChEMBL document CHEMBL1156264, “Synthesis and structure-activity relationships of dimeric peptide antagonists of the human immunoglobulin G-human neonatal Fc receptor (IgG-FcRn) interaction” (J Med Chem, 2010).

Molecules are shown by their SMILES. Calls of active or inactive are those of the source. The rule behind the calls is not given here. Numbered stars: 1 amine (or outer) side, 2 acyl side, 3 side chain; on linkers, the order of the positions; unused ones are H or OH. Bridge positions count the residues as written; N and C are the ends. Square brackets hold non-standard residues; d marks the D form. Peptide text beside a SMILES is read from it. I, II: the chains in the order shown. X3 = CN(CCCNC(=O)CCNC(=O)CCSCC(=O)[*:1])CCCNC(=O)CCNC(=O)CCSCC(=O)[*:2]; Phe(4-guanidino) = N=C(N)Nc1ccc(C[C@H](N)C(=O)O)cc1; X1 = O=C(C(=O)[*:2])[C@H](Cc1ccc(O)cc1)N[*:1]; NMeL = CN[C@@H](CC(C)C)C(=O)O; Pen = CC(C)(S)[C@H](N)C(=O)O; X4 = O=C(CSCC(=O)[*:2])[*:1]; Sar = CNCC(=O)O

What is called IC50 is the midpoint of a concentration-inhibition curve. One may read the Kd as the concentration at which binding is half-saturated. A higher Kd goes with a looser complex.

Experiment [1] has as its target T1, IgG receptor FcRn large subunit p51 (Homo sapiens, UniProt P55899). Description: Inhibition of IgG binding to soluble human FcRn after 2 hrs by competition ELISA. (In an ELISA, binding on a coated surface is turned into a signal by an enzyme label.)
The target of experiment [2] is T1, IgG receptor FcRn large subunit p51. Put plainly: Ratio of RF-Pen-TGHFG-Sar-NMeLeu-YPC IC50 to compound IC50 for soluble human FcRn.
The next experiment deals with Mus musculus. Description: Increase in human IgG catabolism in endogenous FcRn/beta2m gene knockout TG32B transgenic mouse harboring human FcRn at 2.5 mg/kg, iv QD for 4 consecutive days measured after 24 hrs by ELISA. It is filed as functional, organism-based. Also on record: dose 2.5 mg/kg. The essentials:
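TG32B mice (muFcRn−/−, muβ2m−/−, huFcRn+/+, huβ2m+/+), 4 per group, got 500 mg/kg hIgG (pooled subtypes) iv at 0 h. Peptide or vehicle (20 mM sodium acetate, pH 5) was given iv at 24, 48, 72 and 96 h. Blood was taken before each injection and at 30, 120 and 168 h. Serum hIgG was measured by ELISA: goat anti-hIgG(Fab) capture, goat anti-hIgG(Fc)-HRP detection.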

The target of experiment [3] is T1, IgG receptor FcRn large subunit p51. Put plainly: Ratio of QRF-Asp-TGHFGGLYP-Lys-NGP IC50 to compound IC50 for soluble human FcRn.
The target is the same in experiment [4]. Put plainly: Binding affinity to soluble human FcRn at pH 7.4 by surface plasmon resonance assay. The essentials:
(§1)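 shFcRn was amine-coupled to a CM5 dextran chip, and peptide dilutions were run at pH 6 or pH 7.4 on a Biacore 3000 or T100. The equilibrium response was plotted against concentration and fitted to a steady-state affinity model to give Kd.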

Experiment [5] has the same target. Description: Binding affinity to soluble human FcRn at pH 6 by surface plasmon resonance assay. The method in brief:
as §1

T1 sequence (P55899 whole entry): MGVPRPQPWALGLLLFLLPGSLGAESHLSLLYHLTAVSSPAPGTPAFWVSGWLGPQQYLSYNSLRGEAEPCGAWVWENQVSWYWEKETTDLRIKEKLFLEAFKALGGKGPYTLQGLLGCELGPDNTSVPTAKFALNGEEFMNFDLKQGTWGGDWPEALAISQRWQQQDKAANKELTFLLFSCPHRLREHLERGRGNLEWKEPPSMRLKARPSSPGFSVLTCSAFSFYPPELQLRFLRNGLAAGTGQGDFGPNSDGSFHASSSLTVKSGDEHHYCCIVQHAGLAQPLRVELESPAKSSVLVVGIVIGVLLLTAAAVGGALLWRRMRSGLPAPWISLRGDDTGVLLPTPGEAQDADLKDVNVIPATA

In experiment [1], `CC(C)C[C@H]1C(=O)N[C@@H](Cc2ccc(O)cc2)C(=O)C(=O)N2CCC[C@H]2C(=O)N[C@H](C(N)=O)CSSC(C)(C)[C@H](NC(=O)[C@H](Cc2ccccc2)NC(=O)[C@H](CCCNC(=N)N)NC(=O)CN(C)CCNC(=O)CCC(=O)N[C@@H](CCCNC(=N)N)C(=O)N[C@@H](Cc2ccccc2)C(=O)N[C@@H]2C(=O)N[C@@H]([C@@H](C)O)C(=O)NCC(=O)N[C@@H](Cc3c[nH]cn3)C(=O)N[C@@H](Cc3ccccc3)C(=O)NCC(=O)N(C)CC(=O)N(C)[C@@H](CC(C)C)C(=O)N[C@H](Cc3ccc(O)cc3)C(=O)C(=O)N3CCC[C@H]3C(=O)N[C@H](C(N)=O)CSSC2(C)C)C(=O)N[C@@H]([C@@H](C)O)C(=O)NCC(=O)N[C@@H](Cc2c[nH]cn2)C(=O)N[C@@H](Cc2ccccc2)C(=O)NCC(=O)N(C)CC(=O)N1C` displayed an IC50 of 0.0026 µM. The Ratio IC50 in experiment [2] was found to be 200. Besides, in the experiment on Mus musculus, the outcome was Active.

As for `CC(C)C[C@H]1C(=O)N[C@@H](Cc2ccc(O)cc2)C(=O)C(=O)N2CCC[C@H]2C(=O)N[C@H](C(=O)N[C@@H](CC(N)=O)C(=O)NCC(=O)N2CCC[C@H]2C(N)=O)CCCCNC(=O)C[C@H](NC(=O)[C@H](Cc2ccccc2)NC(=O)CSCCC(=O)NCCC(=O)NCCCN(C)CCCNC(=O)CCNC(=O)CCSCC(=O)N[C@@H](CCC(N)=O)C(=O)N[C@@H](CCCNC(=N)N)C(=O)N[C@@H](Cc2ccccc2)C(=O)N[C@H]2CC(=O)NCCCC[C@@H](C(=O)N[C@@H](CC(N)=O)C(=O)NCC(=O)N3CCC[C@H]3C(N)=O)NC(=O)[C@@H]3CCCN3C(=O)C(=O)[C@H](Cc3ccc(O)cc3)NC(=O)[C@H](CC(C)C)N(C)C(=O)CN(C)C(=O)CNC(=O)[C@H](Cc3ccccc3)NC(=O)[C@H](Cc3c[nH]cn3)NC(=O)CNC(=O)[C@H]([C@@H](C)O)NC2=O)C(=O)N[C@@H]([C@@H](C)O)C(=O)NCC(=O)N[C@@H](Cc2c[nH]cn2)C(=O)N[C@@H](Cc2ccccc2)C(=O)NCC(=O)N(C)CC(=O)N1C` (I: QRFDTGHFG[Sar][NMeL][X1]PKNGP-NH2 / II: FDTGHFG[Sar][NMeL][X1]PKNGP-NH2; lactam I:4-I:14, II:2-II:12; linker I:N-II:N via X3), the Ratio IC50 in experiment [3] was 9.2.

Take `CC(=O)N[C@@H](CCCNC(=N)N)C(=O)N[C@@H](Cc1ccccc1)C(=O)N[C@@H]1C(=O)N(C)[C@@H](C)C(=O)NCC(=O)N[C@@H](Cc2cnc[nH]2)C(=O)N[C@@H](Cc2ccccc2)C(=O)N[C@H]2CCCN(CC(=O)N(C)[C@@H](CC(C)C)C(=O)N[C@@H](Cc3ccc(O)cc3)C(=O)C(=O)N3CCC[C@H]3C(=O)N[C@H](C(N)=O)CSSC1(C)C)C2=O`: the dissociation constant Kd in experiment [4] is 0.95 µM; in experiment [5], 0.15 µM. Also, the IC50 in experiment [1] worked out at 1.1 µM.

As to `CC(=O)N[C@@H](CCCNC(=N)N)C(=O)N[C@@H](Cc1ccccc1)C(=O)N[C@@H]1C(=O)N[C@@H]([C@@H](C)O)C(=O)NCC(=O)N[C@@H](Cc2ccc(NC(=N)N)cc2)C(=O)NCC(=O)N(C)CC(=O)N(C)[C@@H](CC(C)C)C(=O)N[C@@H](Cc2ccc(O)cc2)C(=O)C(=O)N2CCC[C@H]2C(=O)N[C@H](C(N)=O)CSSC1(C)C` (Ac-RF[Pen]TG[Phe(4-guanidino)]G[Sar][NMeL][X1]PC-NH2; disulfide 3-12), the Kd in experiment [4] was 0.074 µM; in experiment [5], 0.062 µM. Moreover, the IC50 in experiment [1] came out at 1 µM.

`CC(=O)N[C@@H](CCCNC(=N)N)C(=O)N[C@@H](Cc1ccccc1)C(=O)N[C@H]1CC(=O)NCCCC[C@@H](C(N)=O)NC(=O)[C@@H]2CCCN2C(=O)C(=O)[C@H](Cc2ccc(O)cc2)NC(=O)[C@H](CC(C)C)N(C)C(=O)CN(C)C(=O)CNC(=O)[C@@H](Cc2ccccc2)NC(=O)[C@H](Cc2c[nH]cn2)NC(=O)CNC(=O)[C@H]([C@@H](C)O)NC1=O`: the figures for the Kd in experiment [4] and in experiment [5] were 0.93 µM and 0.14 µM, respectively. The molecule further returned an IC50 in experiment [1] of 1.9 µM.

For the molecule `CC(C)C[C@H]1C(=O)N[C@@H](Cc2ccc(O)cc2)C(=O)C(=O)N2CCC[C@H]2C(=O)N[C@H](C(=O)N[C@@H](CC(N)=O)C(=O)NCC(=O)N2CCC[C@H]2C(N)=O)CCCCNC(=O)C[C@H](NC(=O)[C@H](Cc2ccccc2)NC(=O)CSCC(=O)N[C@@H](CCC(N)=O)C(=O)N[C@@H](CCCNC(=N)N)C(=O)N[C@@H](Cc2ccccc2)C(=O)N[C@H]2CC(=O)NCCCC[C@@H](C(=O)N[C@@H](CC(N)=O)C(=O)NCC(=O)N3CCC[C@H]3C(N)=O)NC(=O)[C@@H]3CCCN3C(=O)C(=O)[C@H](Cc3ccc(O)cc3)NC(=O)[C@H](CC(C)C)N(C)C(=O)CN(C)C(=O)CNC(=O)[C@H](Cc3ccccc3)NC(=O)[C@H](Cc3c[nH]cn3)NC(=O)CNC(=O)[C@H]([C@@H](C)O)NC2=O)C(=O)N[C@@H]([C@@H](C)O)C(=O)NCC(=O)N[C@@H](Cc2c[nH]cn2)C(=O)N[C@@H](Cc2ccccc2)C(=O)NCC(=O)N(C)CC(=O)N1C` (I: QRFDTGHFG[Sar][NMeL][X1]PKNGP-NH2 / II: FDTGHFG[Sar][NMeL][X1]PKNGP-NH2; lactam I:4-I:14, II:2-II:12; linker I:N-II:N via X4), in experiment [1], the 50% inhibitory concentration (IC50) was 0.58 µM. Besides, in experiment [3], the Ratio IC50 worked out at 38.

In the case of `CC(=O)N[C@@H](CCCNC(=N)N)C(=O)N[C@@H](Cc1ccccc1)C(=O)N[C@@H]1C(=O)N[C@@H]([C@@H](C)O)C(=O)NCC(=O)N[C@@H](Cc2c[nH]cn2)C(=O)N[C@@H](Cc2ccccc2)C(=O)NCC(=O)N(C)CC(=O)N(C)[C@@H](CC(C)C)C(=O)N[C@@H](Cc2ccc(O)cc2)C(=O)C(=O)N2CCC[C@H]2C(=O)N[C@H](C(N)=O)CSSC1(C)C`, the Kd in experiment [4] was determined as 0.17 µM; in experiment [5], 0.031 µM. In experiment [1], this molecule registered an IC50 of 0.52 µM.

`CC(=O)N[C@@H](CCCNC(=N)N)C(=O)N[C@@H](Cc1ccccc1)C(=O)N[C@H]1CSSC[C@@H](C(N)=O)NC(=O)[C@@H]2CCCN2C(=O)C(=O)[C@H](Cc2ccc(O)cc2)NC(=O)[C@H](CC(C)C)NC(=O)CNC(=O)CNC(=O)[C@H](Cc2ccccc2)NC(=O)[C@H](Cc2cnc[nH]2)NC(=O)CNC(=O)[C@H]([C@@H](C)O)NC1=O` came in with an IC50 in experiment [1] of 37 µM. Besides, in experiment [5], the Kd is 5.9 µM.

Regarding `CC(=O)N[C@@H](CCC(N)=O)C(=O)N[C@@H](CCCNC(=N)N)C(=O)N[C@@H](Cc1ccccc1)C(=O)N[C@H]1CSSC[C@@H](C(=O)N[C@@H](CC(N)=O)C(=O)NCC(=O)N2CCC[C@H]2C(N)=O)NC(=O)[C@@H]2CCCN2C(=O)C(=O)[C@H](Cc2ccc(O)cc2)NC(=O)[C@H](CC(C)C)NC(=O)CNC(=O)CNC(=O)[C@H](Cc2ccccc2)NC(=O)[C@H](Cc2cnc[nH]2)NC(=O)CNC(=O)[C@H]([C@@H](C)O)NC1=O`, the Kd was found to be 37 µM in experiment [4] and 5.3 µM in experiment [5]. Besides, the IC50 in experiment [1] was determined as 40 µM.

Turning to `CC(C)C[C@H]1C(=O)N[C@@H](Cc2ccc(O)cc2)C(=O)C(=O)N2CCC[C@H]2C(=O)N[C@H](C(N)=O)CSSC(C)(C)[C@H](NC(=O)[C@H](Cc2ccccc2)NC(=O)[C@H](CCCNC(=N)N)NCCNC(=O)CCC(=O)N[C@@H](CCCNC(=N)N)C(=O)N[C@@H](Cc2ccccc2)C(=O)N[C@@H]2C(=O)N[C@@H]([C@@H](C)O)C(=O)NCC(=O)N[C@@H](Cc3c[nH]cn3)C(=O)N[C@@H](Cc3ccccc3)C(=O)NCC(=O)N(C)CC(=O)N(C)[C@@H](CC(C)C)C(=O)N[C@@H](Cc3ccc(O)cc3)C(=O)C(=O)N3CCC[C@H]3C(=O)N[C@H](C(N)=O)CSSC2(C)C)C(=O)N[C@@H]([C@@H](C)O)C(=O)NCC(=O)N[C@@H](Cc2c[nH]cn2)C(=O)N[C@@H](Cc2ccccc2)C(=O)NCC(=O)N(C)CC(=O)N1C`, the IC50 in experiment [1] was found to be 0.0016 µM. Also, in experiment [2], the Ratio IC50 is 330.

In experiment [1], `CC(C)C[C@H]1C(=O)N[C@@H](Cc2ccc(O)cc2)C(=O)C(=O)N2CCC[C@H]2C(=O)N[C@H](C(=O)N[C@@H](CC(N)=O)C(=O)NCC(=O)N2CCC[C@H]2C(N)=O)CCCCNC(=O)C[C@H](NC(=O)[C@H](Cc2ccccc2)NC(=O)CSCCC(=O)NCCCN(CCCNC(=O)CCSCC(=O)N[C@@H](CCC(N)=O)C(=O)N[C@@H](CCCNC(=N)N)C(=O)N[C@@H](Cc2ccccc2)C(=O)N[C@H]2CC(=O)NCCCC[C@@H](C(=O)N[C@@H](CC(N)=O)C(=O)NCC(=O)N3CCC[C@H]3C(N)=O)NC(=O)[C@@H]3CCCN3C(=O)C(=O)[C@H](Cc3ccc(O)cc3)NC(=O)[C@H](CC(C)C)N(C)C(=O)CN(C)C(=O)CNC(=O)[C@H](Cc3ccccc3)NC(=O)[C@H](Cc3c[nH]cn3)NC(=O)CNC(=O)[C@H]([C@@H](C)O)NC2=O)CC(=O)NCC(=O)O)C(=O)N[C@@H]([C@@H](C)O)C(=O)NCC(=O)N[C@@H](Cc2c[nH]cn2)C(=O)N[C@@H](Cc2ccccc2)C(=O)NCC(=O)N(C)CC(=O)N1C` displayed an IC50 of 0.6 µM. The Ratio IC50 in experiment [3] is 37.

As for `CC(=O)N[C@@H](CCCNC(=N)N)C(=O)N[C@@H](Cc1ccccc1)C(=O)N[C@@H]1C(=O)N[C@@H]([C@@H](C)O)C(=O)NCC(=O)N[C@@H](Cc2cnc[nH]2)C(=O)N[C@@H](Cc2ccccc2)C(=O)N[C@H]2CCCN(CC(=O)N(C)[C@@H](CC(C)C)C(=O)N[C@@H](Cc3ccc(O)cc3)C(=O)C(=O)N3CCC[C@H]3C(=O)N[C@H](C(N)=O)CSSC1(C)C)C2=O`, the Kd in experiment [4] stood at 0.26 µM; in experiment [5] it was 0.043 µM. Besides, the concentration for half-maximal inhibition (IC50) in experiment [1] worked out at 0.43 µM.
